Test results from ChEMBL document CHEMBL1165997, “Sesquiterpenoids from Inula lineariifolia inhibit nitric oxide production” (J Nat Prod, 2010).

How the values were obtained:
RAW264.7 [1] = experiment: Inhibition of LPS-induced NO production in mouse RAW264.7 cells measured after 24 hrs; assay type: functional, cell-based
Procedure, shortened: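 RAW264.7 cells, harvested from 100 mm dishes, were seeded at 2 × 10^5 cells/well. They were pretreated with a range of sample concentrations for 30 min, then incubated 24 h with or without LPS at 1 µg/mL. Nitrite in the culture supernatant was measured by the Griess reaction, and IC50 was reported.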

RAW264.7 [2] = experiment: Cytotoxicity against mouse RAW264.7 cells at concentration required inhibit NO synthesis by MTT assay; assay type: cell-based

Row | Compound | IC50 (RAW264.7 [1]; Mus musculus, RAW264.7, 24 h) [µM] | IC50 (RAW264.7 [1]; raw264.7) [µM] | Activity (RAW264.7 [2])
1 | C=C1C(=O)O[C@@H]2C[C@H](C)C(CCC(C)=O)=C[C@H](O)[C@H]12 | 13.1 |  | Non-toxic
2 | C=C1C(=O)O[C@H]2C=C(CCC(C)=O)[C@H](C)C[C@H](OC(=O)CC)[C@H]12 | 13.3 |  | Non-toxic
3 | C=C1C(=O)O[C@H]2C[C@@H](C)[C@@H]3[C@@H](OC(C)=O)C[C@H](O)[C@@]3(C)C[C@H]12 | 0.25 |  | Non-toxic
4 | C=C1C(=O)O[C@H]2C[C@@H](C)[C@@H]3[C@@H](OC(C)=O)C[C@H](O)[C@@]3(C)[C@@H](OC(C)=O)[C@H]12 | 0.11 |  | Non-toxic
5 | C=C1C[C@@H]2OC(=O)C(=C)[C@H]2C[C@@H]2[C@@H]1[C@@H](OC(C)=O)C[C@@]2(C)O (stereo in doubt; 5) |  |  | Non-toxic
6 | C=C1C(=O)O[C@H]2C=C(C)[C@H]3[C@@H](OC(C)=O)C[C@@](C)(O)[C@@H]3C[C@H]12 (stereo in doubt; 9) [GAILLARDIN] |  | 2.95 | 
7 | N=C(N)NN [PIMAGEDINE] | 2.7 |  | 
8 | C=C1C(=O)O[C@@H]2C[C@H](C)C(CCC(C)=O)=CC[C@H]12 [TOMENTOSIN] | 9.15 |  | Non-toxic
9 | C=C1C(=O)O[C@H]2C[C@H](C)[C@@H]3CC(=O)C(C)=C3C[C@H]12 [XERANTOLIDE] | 35.6 |  | Non-toxic

Further lines, with some results ahead:

Row | IC50 (RAW264.7 [1]; Mus musculus, RAW264.7, 24 h) [µM] | IC50 (RAW264.7 [1]; raw264.7) [µM] | Compound | Activity (RAW264.7 [2])
10 | 26.2 |  | C=C1C(=O)O[C@H]2C[C@@H](C)[C@H]3[C@@H](OC(C)=O)C[C@@](C)(O)[C@@]34O[C@H]4[C@H]12 | Non-toxic
11 | 28.7 |  | C=C1C(=O)O[C@H]2C=C(C)[C@@H]3CC[C@](C)(O)[C@@H]3C[C@H]12 [4-EPI-ISOINUVISCOLIDE] | Non-toxic
12 | 22.8 |  | C[C@@H]1CC[C@@H]2[C@]3(O)[C@H]1CC[C@@]3(C)C[C@@]2(C)C(=O)O [BRITANLIN C] | Non-toxic
13 | 12.9 |  | C[C@@H]1CC[C@H](O)[C@]2(O)CC[C@H](c3cc3=O)C[C@@]12C [INEARIIFOLIANONE] | Non-toxic
14 | 0.1 |  | C=C1C(=O)O[C@H]2C[C@@H](C)[C@@H]3CC[C@H](O)[C@@]3(C)C[C@H]12 [PSEUDOGUAIANOLIDE] | Non-toxic
